Assay results pooled from the literature.
Protocols differ between the studies behind these lines.

Compound | test system | setting | half-life
CNC(=O)c1cc(OC)cc2c(N3CCc4c(cc(Cn5ccnc5)cc4-c4cn(C)nc4C(F)(F)F)C3=O)ccnc12 | male CD-1 mouse, plasma | oral, 50 mg/kg | 1.1 h
COc1ccc([C@@]23Oc4cc(OC)cc(OC)c4[C@]2(O)[C@H](O)[C@H](C(=O)N(C)C)[C@H]3c2ccccc2)cc1 | mouse, plasma | intravenous, 5 mg/kg | 1.5 h
OC[C@H]1O[C@@H](c2ccc(Cl)c(Cc3ccc(O[C@H]4CCOC4)cc3)c2)[C@H](O)[C@@H](O)[C@@H]1O | CD-1 mouse, plasma | oral, 10 mg/kg | 0.5 h
CCc1ccc(Cc2cc([C@@H]3O[C@H](CO)[C@@H](O)[C@H](O)[C@H]3O)cc3c2CCC3)cc1 | male C57BL/6 mouse, plasma | intravenous, 1 mg/kg | 2.9 h
CC(C)c1cnn2c(NCc3ccccc3)cc(NC[C@H]3CCNC[C@@H]3O)nc12 | male CD-1 mouse, plasma | intravenous, 10 mg/kg | 1.9 h
Cc1noc(-c2ccc(CSCCC(=O)O)cc2)c1NC(=O)O[C@H](C)c1ccccc1Cl | mouse, plasma | oral, 50 mg/kg | 0.98 h
CCc1cc(C(=O)NC)c2nccc(N3CCc4c(cc(Cn5ccnc5)cc4-c4cn(C)nc4C(F)(F)F)C3=O)c2c1 | male CD-1 mouse, plasma | oral, 150 mg/kg | 1.6 h
[Cl-].c1csc([I+]c2cccs2)c1 | mouse, plasma | intraperitoneal, 6 mg/kg | 0.08 h
Cc1cc(Nc2ccc(S(F)(F)(F)(F)F)cc2)n2ncnc2n1 | male Swiss mouse, plasma | oral, 100 mg/kg, single dose | 14 h
Oc1nc2nonc2cc1Nc1c(F)c(F)c(C(F)(F)F)c(F)c1F | male C57BL/6 mouse, plasma | oral, 10 mg/kg | > 15 h
CCOc1ccc(Cc2cc([C@@H]3O[C@H](CO)[C@@H](O)[C@H](O)[C@H]3O)ccc2Cl)cc1 | male C57BL/6 mouse, plasma | oral, 1 mg/kg | 3.7 h
Cc1ccc(NC(=O)c2ccc(CN3CCN(C)CC3)cc2)cc1Nc1nccc(-c2cncc(-c3oncc3C)c2)n1 | male C57BL/6 mouse, plasma | oral, 100 mg/kg/day | 2.6 h
O=C(Nc1ccc(Cl)c(Cl)c1)c1ccc(N2CCNCC2)c([N+](=O)[O-])c1 | male mouse, plasma | intravenous, 3 mg/kg | 3.6 h
Nc1ccc(-c2ccncc2)cc1NC(=O)N1CCCC1 | male C57BL/6 mouse, brain | intraperitoneal, 10 mg/kg | 0.462 h
O=C(Nc1ccc(C(F)(F)F)cc1)N1CCC(Cc2cccc(Oc3ccc(C(F)(F)F)cn3)c2)CC1 | male Swiss mouse, blood | oral, 1 mg/kg | 5.1 h
O=C(NCCN1CCCC1)c1cc(-c2ccc(CN3CCOCC3)cc2)nc2ccc(F)cc12 | female NMRI mouse, blood | oral, 3 mg/kg | 19 h
NC(=S)NN=Cc1ncccc1N | female C57BL/6 mouse, plasma | intravenous, 20 mg/kg | 1.08 h
COc1ccc(C(O)COc2ccc(-c3csc(-c4ccc(OCC(O)c5ccc(OC)c(OC)c5)cc4)n3)cc2)cc1OC (stereo not drawn) | C57BL/6 mouse, plasma | oral, 75 mg/kg | 4.1 h
CC[C@H](C)[C@@H]1NC(=O)[C@@](C)(NC(=O)[C@H](CCCNC(=N)N)NC(=O)[C@H](CC(C)C)NC(=O)[C@@H](NC(=O)[C@H](CCC(N)=O)NC(=O)[C@H](CC(C)C)NC(C)=O)[C@@H](C)O)CCCC=CCCC[C@@](C)(C(=O)N[C@@H](CC(C)C)C(=O)N[C@@H](Cc2ccc3ccccc3c2)C(N)=O)NC(=O)[C@H](CCCNC(=N)N)NC(=O)[C@H](CCC(N)=O)NC1=O | male BALB/c mouse, plasma | intravenous, 15 mg/kg | 1.8 h
CN1CCC[C@H](CN2c3ccccc3Sc3ccccc32)C1.Cl | mouse, plasma | intraperitoneal, 32 mg/kg, single dose | 2.82 h
CNCCN(C)c1cc(C#N)cc(CCc2cc(C)cc(N)n2)c1 | male BALB/c mouse, brain | intravenous, 2 mg/kg | 24.8 h

Compound | test system | setting | half-life
CCN1CCN(Cc2cc(NC(=O)c3ccc(C)c(-c4ccc5nc(NC(=O)C6CC6)cn5n4)c3)cc(C(F)(F)F)c2)CC1 | Swiss mouse, plasma | intravenous, 1 mg/kg | 3.7 h
Cn1cnc2c(F)c(Nc3ccc(Br)cc3Cl)c(C(=O)NOCCO)cc21 | nude mouse, tumour | oral, 5 mg/kg, single dose, tumour-bearing | 2.9 h
CNC(=O)[C@H](Cc1c[nH]cn1)NC(=O)CN(CCCc1ccccc1)CC(=O)OC | male C57BL/6 mouse, plasma | intraperitoneal, 30 mg/kg | 0.117 h
CC(C)Oc1c(NC(=O)c2ccc(NC(=O)[C@H](CC(N)=O)NC(=O)c3ccc(NC(=O)c4ccc(C#N)cc4)cc3)cc2)ccc(C(=O)Nc2ccc(C(=O)O)cc2)c1O | male CD-1 mouse, plasma | subcutaneous, 5 mg/kg, single dose | 1.65 h
Cc1ccc2cncc(N3CCc4c(cc(Cn5ccnc5)cc4-c4cn(C)nc4C(F)(F)F)C3=O)c2c1 | male CD-1 mouse, plasma | oral, 10 mg/kg | 1.1 h
NCC1CCN(c2nc(-c3ccncc3)nc3sc4c(c23)CCCC4)CC1 | female CD-1 mouse, plasma | intravenous, 10 mg/kg | 2.8 h
Cc1nc(-c2cnc(NC(C)C)n(C)c2=O)ccc1Oc1ccnc(-c2cnn(C)c2)c1 | female mouse, plasma | oral, 7.5 mg/kg, single dose | 14 h
COC(=O)CN(CCCc1ccccc1)CC(=O)N[C@@H](Cc1c[nH]cn1)c1nc(C)no1 | male C57BL/6 mouse, plasma | intraperitoneal, 30 mg/kg | 0.1 h
COc1cc(OC)c2nccc(N3CCc4c(cc(Cn5ccnc5)cc4-c4cn(C)nc4C(F)(F)F)C3=O)c2c1 | male CD-1 mouse, plasma | oral, 50 mg/kg | 0.7 h
COc1ccc(NC(=O)N2CCCCN3[C@H](CO)[C@H](c4ccc(C#Cc5ccccc5)cc4)[C@@H]3C2)cc1 | mouse, plasma | intravenous | 3 h
COc1cc2c(Nc3ccc(Cl)c(Cl)c3F)ncnc2cc1OC[C@@H]1C[C@@H]2CN(C)C[C@@H]2C1 | FVB mouse, plasma | oral, 70 mg/kg, single dose | 14 h
Cc1cc(NC(=O)c2cccc3cc(-c4cccc5[nH]nc(N)c45)ccc23)ccc1F | male CD-1 mouse, brain | oral, 10 mg/kg | 2.06 h
CN(C)C/C=C/C(=O)Nc1ccc(O[C@@H]2CCC[C@@H](Nc3ncc(Cl)c(-c4c[nH]c5ccccc45)n3)C2)cc1 | male Swiss mouse, plasma | intravenous, 3 mg/kg | 2.25 h
COc1nc(-c2cc(C)c(N[C@@H](C)c3ccc(F)cc3)nn2)ccc1-n1cnc(C)c1 | male CD-1 mouse, plasma | intravenous, 1 mg/kg, single dose | 2.93 h
COc1ccc2nccc(N3CCc4c(cc(Cn5ccnc5)cc4-c4cn(C)nc4C(F)(F)F)C3=O)c2c1 | male CD-1 mouse, plasma | intravenous, 3 mg/kg | 0.7 h
CC(C)(C)c1ccc(O)c(CN(Cc2cc(C(C)(C)C)ccc2O)C2CCC(NC(N)=O)CC2)c1 (stereo not drawn) | male C57BL/6 mouse, plasma | oral, 10 mg/kg, single dose | 2.7 h
CCc1cc(OC)c2nccc(N3CCc4c(cc(Cn5ccnc5)cc4-c4cn(C)nc4C(F)(F)F)C3=O)c2c1 | male CD-1 mouse, plasma | intravenous, 3 mg/kg | 0.9 h
CC=Cc1ccc(O)c(OC)c1 | mouse, brain | intranasal, 100 mg/kg | 0.294 h
C[C@H]1CCCN1Cc1nc2cc(NC(=O)c3ccc4c(cnn4C)c3)ccc2[nH]1 | female BALB/c mouse, plasma | oral, 100 mg/kg | 0.83 h
COc1nc(-c2cc(C)c(N[C@@H](C)c3cc(F)cc(F)c3)nn2)ccc1-n1cnc(C)c1 | male CD-1 mouse, plasma | intravenous, 1 mg/kg, single dose | 3.1 h
C=CC(=O)N1C[C@H](n2c(C#CC3CC3)c(C(=O)N[C@H](C)c3ccccc3)c3c(N)ncnc32)C[C@@H]1C | male nude mouse, plasma | oral, 6.25 mg/kg, single dose | 2.15 h
